Test results reported in ChEMBL document CHEMBL4513216, “Probing the Open Global Health Chemical Diversity Library for Multistage-Active Starting Points for Next-Generation Antimalarials” (ACS Infect Dis, 2020).

Test: Toxicity liver stage against HepG2, at 10uM
Assay type: cell-based
Design: test concentration 10 uM, cell line HepG2-A16-CD81EGFP
Settings: human, HepG2-A16-CD81EGFP cells; read-out: INHIBITION
How it was run: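 Uninfected HepG2-A16-CD81EGFP cells, 3 × 10^3 per well, 1536-well, plated on prespotted compound at 10 μM final, parasite-free screening media added to match infected plates; puromycin 10 μM positive, DMSO 0.5% negative; run in parallel with 48 h PbLuc assay at 37 °C, 5% CO2; viability by CellTiter-Glo luminescence, normalized to controls.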

| SMILES | cytotoxicity at 10 µM |
| --- | --- |
| CC1=C(c2ccc(Cl)cc2)S(=O)(=O)N=C1N1CCc2ccccc21 | -17.1% |
| COc1ccc(C2CC(=O)Oc3cc(C)[nH]c(=O)c32)c(OC)c1 (configuration not stated) | -3.4% |
| Cn1cc(NC(=O)C2CC(=O)N(c3n[nH]c4cccc(F)c34)C2)cn1 (configuration not stated) | 4.59% |
| Cc1noc(C)c1S(=O)(=O)N1CCC(Oc2ccccn2)CC1 | 0.67% |
| CC(C)(C)c1cc(=O)n2c(n1)SCC(C(=O)NCc1ccco1)C2 (configuration not stated) | -15.1% |
| Cc1nc(N2CCOCC2)nc(C)c1NC(=O)c1ccco1 | 1.9% |
| CCS(=O)(=O)N1CCC2(CN(c3cc(OC)ncn3)C2)C1 | 0.325% |
| O=C1[C@@H]2CCN(CC3CC3)C[C@@H]2OCCN1c1cccnc1 | 8.1% |
| O=C(c1ncn2c1CNS(=O)(=O)c1ccccc1-2)N1CCOCC1 | 8.28% |
| CN(C)C(=O)N1CCCC2(CCN(Cc3ccncc3)C2)C1 (configuration not stated) | 7.61% |
| O=c1cc(Cn2ccnc2)nc2n1CCCN(CC1CCOCC1)C2 | 12.7% |
| CCS(=O)(=O)N1CCO[C@H]2[C@H](OCC3CCCC3)CC[C@@H]21 | -9.6% |
| CCN1CCC2(CC1)CC(Nc1ncccn1)CO2 (configuration not stated) | -21.6% |
| CCNc1nc(N(C)C)nc(-n2cnc(SC)n2)n1 | 2.22% |
| CC(C(=O)N1CCOCC1)n1cc(Br)cn1 (configuration not stated) | 14.1% |
| Cc1ccc(CN2CCN(CC(=O)Nc3ccc4nsnc4c3)CC2)o1 | -17.5% |
| Cn1nc(C(=O)NCc2ccccc2C(F)(F)F)c2c1CCS(=O)(=O)C2 | 5.37% |
| CCCc1nc(NCC(=O)N2CCOCC2)c2c(n1)c(C)nn2CC | 12.2% |
| COc1ccc(C2=NOC(CC#N)C2)cc1 (configuration not stated) | 1.52% |
| O=C(O)c1cnc(N2CCC(O)CC2)nc1COc1ccc(F)cc1 | -7.52% |
| CC(C)C(=O)NC(Cc1cc(N(C)C)nc(C2CC2)n1)c1ccccc1 (configuration not stated) | 3.37% |
| Cc1ocnc1C(=O)N(C)[C@@H]1CC[C@@H](n2ccnc2C)[C@@H]1O | 0.642% |
| COc1cc(OC)cc(C(=O)N2CCOCC2c2[nH]ncc2C)c1 (configuration not stated) | 7.83% |

| SMILES | cytotoxicity at 10 µM |
| --- | --- |
| COc1ccc(CC(=O)N2CCCC2c2nc(C)c(C)c(O)n2)cc1 (configuration not stated) | -17.7% |
| Cc1nc2ccc(C(=O)N3C[C@@H](O)[C@H](N4CCN(C)CC4)C3)cc2[nH]1 | -27.5% |
| CCCN(C(=O)c1ccncc1)c1nc2c(s1)CCc1c-2cnn1C | -14.6% |
| Cc1nc2c(c(=O)[nH]1)CCN(C(=O)c1cccc3nccnc13)C2 | -16.8% |
| O=C(c1cccnc1)N1CCc2c(nc(N3CCCC3)[nH]c2=O)C1 | 4.51% |
| CCCC(=O)NCCc1cc(N2CCN(C(C)=O)CC2)nc(C2CC2)n1 | -28.2% |
| Cc1cccc(Nc2nccnc2C2CCCN2CC(=O)N(C)C)n1 (configuration not stated) | -5.28% |
| FC(F)(F)Cn1nnnc1SCCN1CCCCC1 | -61.4% |
| CN(Cc1cc(Br)cs1)Cc1nnsc1Cl | -7.38% |
| COCCCN1Cc2cccc(NC(=O)c3cc(F)cc(F)c3)c2C1 | 2.28% |
| Cc1ccc(CNC(CCO)C2CCCCC2)nc1 (configuration not stated) | -37.4% |
| Cc1ncccc1CNC(CCO)C1CCCCC1 (configuration not stated) | -41.8% |
| COc1ccc(C(=O)NC2CCN(c3ncccn3)CC2)cc1F | -17.8% |
| COC(=O)N1CCCC(C(=O)Nc2ccccc2CN2CCCC2)C1 (configuration not stated) | -9.07% |
| Cc1ccc(N2CCCC(N(C)Cc3ccccn3)C2)nn1 (configuration not stated) | -4.01% |
| CCOC(=O)NC(CNC(=O)c1cccc(C)n1)CC(C)C (configuration not stated) | 6.17% |
| CC(=O)NCCNC(=O)Nc1cccc(Cl)c1SC(F)F | -13.1% |
| Cc1n[nH]c(C2CN(C(=O)c3ccc4c(c3)CCCC4)CCO2)n1 (configuration not stated) | -10.8% |
| CN1N=C(C(=O)N(Cc2ccco2)C2CCCC2)CCC1=O | -144% |
| CCOC1CCN(C(=O)c2ccc(-n3ncc(C#N)c3N)cc2)CC1 | -1.1% |
| Cc1n[nH]c(C)c1NC(=O)C1CCCN(C(=O)NCC(C)C)C1 (configuration not stated) | 11% |
| Cc1noc(C)c1CC(=O)NCC(C)N1CCOCC1 (configuration not stated) | -52% |
| COc1ccc2c(c1)C(NCCc1ncc(C)s1)CCCO2 (configuration not stated) | -3.86% |

| SMILES | cytotoxicity at 10 µM |
| --- | --- |
| O=C(Cc1ccccc1Cl)Nc1ccn(CCN2CCOCC2)n1 | -5.44% |
| Cc1cccn2cc(CNCc3cccc4c3OCCCO4)nc12 | 15.5% |
| Cc1cc(CCC(=O)NCc2nccn2C)ccc1Br | 2.95% |
| O=C(CN(CC(O)c1ccc(F)cc1)C1CC1)NC(C1CC1)C1CC1 (configuration not stated) | 11.8% |
| O=C(Nc1ccccc1)c1ccc(NCc2ccccc2CO)nn1 | 4.34% |
| CC(C)c1noc(CCNC(=O)N2CCN(c3cccs3)CC2)n1 | -5.37% |
| COCC(C)NC(=O)CSc1ccc(F)c(Cl)c1 (configuration not stated) | -48% |
| O=S(=O)(Cc1ccc(F)cc1F)NCCOc1cccnc1 | -45.9% |
| CN(Cc1cnccn1)c1cncc(Br)c1 | -8.46% |
| OC(CNC1CCOCC1)c1cccc(OCc2ccccc2)c1 (configuration not stated) | -10.3% |
| O=C(c1ccco1)N1CCCC2(C1)CN(c1nncs1)CCO2 (configuration not stated) | -99.3% |
| COc1cc(N2CCC3(CC2)CN(S(C)(=O)=O)c2ccccc23)ncn1 | 12.8% |
| O=C(C1CCOC1)N1CCC2(CCN(Cc3nccs3)C2)CC1 (configuration not stated) | -74.8% |
| Cn1nc(CN2CCCCC2)c2c1CN(C(=O)c1ccccc1)C2 | 4.83% |
| CCOC(=O)c1coc(N2CCC(N3CCC(O)CC3)CC2)n1 | 6.41% |
| Cc1cnc(C(=O)N2CCCCC2c2ccc(CN(C)C)cc2)cn1 (configuration not stated) | -2.46% |
| Cc1cc(NC2CCN(CC3CCCO3)CC2)n2nc(C)c(C)c2n1 (configuration not stated) | 8.96% |
| COCCN(Cc1ccncc1)C(=O)C1COc2ccccc2C1 (configuration not stated) | 6.77% |
| CCN1CC(C(=O)NCCCc2nc(C)c(C)s2)CC1=O (configuration not stated) | -7.03% |
| CCO[C@H]1C[C@@H](O)C12CCN(S(=O)(=O)c1ccccc1OC)CC2 | 2.01% |
| c1cc(CN2CCC(c3ccncc3)CC2)cc(Cn2cccn2)c1 | -10.1% |
| Cc1ccc(C)c2c(O)cc(CN3CCC(c4nncn4C)CC3)nc12 | -2.24% |
| Cc1cc(NC(=O)c2ccc(N3CCOCC3)c(C)c2)[nH]n1 | -35.1% |

| SMILES | cytotoxicity at 10 µM |
| --- | --- |
| CSCCCN(CCN1CCOCC1)Cc1ccco1 | 8.05% |
| CC(C)c1cc(C(=O)N(C)C(C)c2nccs2)no1 (configuration not stated) | -9.15% |
| Cn1ccnc1CN1CCC(Cn2cc(-c3ccncc3)nn2)CC1 | -4.5% |
| NCC1CN(Cc2cn(CCC(N)=O)c3ccccc23)CCO1 (configuration not stated) | 4.01% |
| C=C(C)CN1CCC(n2cc(C3CCCC3)nn2)CC1 | 4.98% |
| CCOC(=O)c1coc(N2CCN(C(=O)c3cccc(OC)c3)CC2)n1 | 8.15% |
| Cc1ncnc(N2CCN(C(=O)C3CC4(CCNCC4)CN3)CC2)c1C (configuration not stated) | -14.7% |
| Cc1nc(CCNC(=O)C2CC(=O)N(C(C)(C)C)C2)sc1Cl (configuration not stated) | 16.8% |
| Nc1ccnc(-c2cc(NC3CCNCC3)nc3[nH]ccc23)c1 | 3.18% |
| COCC(=O)N1C[C@@H](C)[C@](O)(C(C)C)C1 | 1.69% |
| N#Cc1ccccc1CN1CCCC(c2nccn2CC2CCC2)C1 (configuration not stated) | -5.06% |
| CCOc1ccc(Cl)cc1C(C(=O)O)N1CCCC1 (configuration not stated) | 0.95% |
| O=C(c1ccc2nccn2c1)N1CCC(CCn2cccn2)CC1 | -1.63% |
| CC(C)c1cc(N(C)Cc2noc(C3CCCC3)n2)n2nccc2n1 | -0.0395% |
| COc1ccc(OCC2CCCN(Cc3ccncc3)C2)cc1 (configuration not stated) | -8.44% |
| CCS(=O)(=O)CCNCc1cc(O)c2cc(C)cc(C)c2n1 | 1.36% |
| CCc1cnc(C)nc1N1CCN(C(N)=O)CC1 | -46.3% |
| Cc1ccc(Cl)c(C)c1NC(=O)N1CCCN(Cc2ccccn2)CC1 | 0.617% |
| COc1ccc(OC)c(C2CCN(Cc3nc(C)n4ccccc34)C2)c1 (configuration not stated) | -8.66% |
| Cc1cc(CNC2CCCN(Cc3noc(C4CC4)n3)C2)on1 (configuration not stated) | -17.7% |
| CC(OCC1CC1)C(=O)N1CCCN(Cc2nccn2C(C)C)CC1 (configuration not stated) | -11.9% |
| CC(Cc1ccccc1Cl)NC(=O)Nc1cnn(CC(N)=O)c1 (configuration not stated) | -4.23% |
| COc1ccc(COCC(O)CNC(=O)c2cc(C)oc2C)cc1 (configuration not stated) | -13.3% |

| SMILES | cytotoxicity at 10 µM |
| --- | --- |
| Cc1cnn(CCNCC(O)COc2ccc(Cl)cc2)c1 (configuration not stated) | -12.6% |
| CN(Cc1ccsc1)C(=O)Nc1ccc(S(C)(=O)=O)nc1 | 3.28% |
| CCn1cnnc1CNC(=O)NCC(c1cccs1)N1CCCC1 (configuration not stated) | -7.72% |
| COCc1nc(C(=O)N2CCCC2c2c(C)nn(C)c2C)cs1 (configuration not stated) | -4.74% |
| O=C(CCc1cccs1)N1CCCCC1Cn1cccn1 (configuration not stated) | 1.54% |
| Cc1nc(C)n(CC2CCCN2Cc2cc(C)on2)n1 (configuration not stated) | 4.04% |
| CS(=O)(=O)c1ccc(-c2cnc(C3CCCN3)cn2)cc1 (configuration not stated) | -1.71% |
| Cc1cc(C)nc(Nc2cc(C3CCCN(C)C3)nc(C)n2)n1 (configuration not stated) | -5.12% |
| CC(C)OCc1ncn2c1CN(Cc1nccs1)CCC2 | -83.6% |
| O=C(C1CCOCC1)N1CCc2onc(COc3cccnc3)c2C1 | -69.6% |
| CNC(=O)C1Cn2ccnc2C2(CCN(Cc3cccs3)CC2)O1 (configuration not stated) | -70.6% |
| O=C(c1ccc(O)cc1)N1C[C@@H]2CCN(c3cccnc3)C[C@@H]2C1 | -50.9% |
| Cn1cc(C[C@H]2[C@H](O)CCN2Cc2ccncc2)cn1 | -78.5% |
| COCCN1CCC2(CC1)CC(NCc1ccc(C)s1)c1ccccc12 (configuration not stated) | -121% |
| c1cncc(C2COC3(CCN(Cc4ccsc4)CC3)C2)c1 (configuration not stated) | -3.74% |
| CNC(=O)[C@H]1CC[C@@H]2[C@@H](CCN2CCOCc2ccccc2)O1 | -109% |
| CCS(=O)(=O)N1CCCC2(COCCN(c3cnccn3)C2)C1 (configuration not stated) | 10.2% |
| COc1cccc(-c2ncc(CN3CC[C@@H]4CC[C@H](C3)N4)s2)c1 | -12.4% |
| CC(c1cn2ncsc2n1)n1cc2[nH]cccc-2c1=O (configuration not stated) | -3.74% |
| Cn1ccc(NC(=O)CN2C[C@@H]3CC[C@H]2CN(Cc2ccccn2)C3)n1 | 0.936% |
